pIC50: −log10 of the molar value. The source made the active and inactive calls. No cut-off for these calls is given here.
Legend:
[1] = Selectivity index, ratio of TC50 for human HepG2.2.15 cells to IC50 for HBV DNA replication
In short: (§1)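 SI = TC50/IC50. TC50 is the 50% cytotoxic concentration in HepG2.2.15 cells by neutral red uptake after 9 days. IC50 comes from the 8-day HepG2.2.15 treatment in RPMI 1640 with 2% FBS, read by Southern blot for DNA or by enzyme immunoassay for secreted HBeAg or HBsAg.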

[2] = Selectivity index, ratio of TC50 for human HepG2.2.15 cells to IC50 for HBV surface antigen production; in short: as §1
[3] = Cytotoxicity against human HepG2.2.15 cells after 9 days by MTT assay; assay type: cell-based, HepG2 2.2.15; details: read-out: TC50
In short: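 HepG2.2.15 cells were treated as in the antiviral assay (RPMI 1640, 2% FBS, daily renewal), with untreated controls on each plate. Viability after 9 days of treatment was read from neutral red uptake as absorbance at 510 nm relative to untreated cells. TC50 is the 50% cytotoxic concentration.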

[4] = tested on: Hepatitis B virus; assay: Antiviral activity against HBV assessed as inhibition of viral DNA replication by Southern blot; assay type: functional, organism-based
In short: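 Confluent HepG2.2.15 cultures were dosed across a range of concentrations in RPMI 1640 with 2% FBS. Medium and compound were renewed daily for 8 days. Intracellular HBV DNA was quantified by Southern blot hybridization and IC50 was taken as the 50% inhibitory concentration.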

[5] = tested on: Hepatitis B virus; assay: Antiviral activity against HBV assessed as inhibition of viral surface-antigen production by enzyme immunoassay; assay type: functional, organism-based
In short: (§2)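 Confluent HepG2.2.15 cells were treated with varied doses in RPMI 1640 plus 2% FBS, with fresh medium and drug each day for 8 days. Secreted HBeAg or HBsAg in the supernatant was measured by semiquantitative enzyme immunoassay, giving a 50% inhibitory concentration (IC50).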

[6] = tested on: Hepatitis B virus; assay: Antiviral activity against HBV assessed as inhibition of viral e-antigen production by enzyme immunoassay; assay type: functional, organism-based; in short: as §2
[7] = Selectivity index, ratio of TC50 for human HepG2.2.15 cells to IC50 for HBV e-antigen production; in short: as §1
[8] = tested on: Hepatitis B virus; assay: Antiviral activity against HBV assessed as inhibition of viral surface-antigen production at <60 uM by enzyme immunoassay; assay type: functional, organism-based

SMILES | Ratio [1] | Ratio [2] | CC50 at 216 h [3] [µM] | pIC50 [4] | pIC50 [5] | pIC50 [6] | Ratio [7] | Activity [8]
CCOC(=O)c1cc2c(Cn3ccnc3)c(O)c(OC)cc2nc1CSc1ccc(F)cc1 | 6.2 | 6 | 202 | 4.38 | 4.37 |  |  | 
CCOC(=O)c1cc2c(CN3CCOCC3)c(O)c(OC)cc2nc1CSc1ccc(F)c(F)c1 |  | 13.7 | 79.7 |  | 5.24 | 4.96 | 7.3 | 
CCOC(=O)c1cc2c(CN3CCCCC3)c(O)c(OC)cc2nc1CSc1ccc(F)c(F)c1 | 5.6 |  | 135 | 4.62 |  |  |  | 
CCOC(=O)c1cc2c(CN3CCN(C)CC3)c(O)c(OC)cc2nc1CSc1ccc(F)c(F)c1 |  | 4.9 | 55.3 |  | 4.95 |  |  | 
CCOC(=O)c1cc2c(Cn3ccnc3)c(O)c(OC)cc2nc1C[S+]([O-])c1ccc(F)c(F)c1 (configuration not stated) | 7.3 |  | 90.8 | 4.90 |  |  |  | 
CCOC(=O)c1cc2c(CN3CCCC3)c(O)c(OC)cc2nc1CSc1ccc(F)cc1 | 4.6 | 5.6 | 47.3 | 4.99 | 5.07 | 5.03 | 5.1 | 
CCOC(=O)c1cc2c(CN(C)C)c(O)c(OC)cc2nc1CSc1ccc(F)cc1 | 3.7 | 6.9 | 120 | 4.48 | 4.76 |  |  | 
CCOC(=O)c1cc2c(CN(C)C)c(O)c(OC)cc2nc1C[S+]([O-])c1ccc(F)cc1 (configuration not stated) | 4.1 | 2.5 | 90.4 | 4.66 | 4.44 |  |  | 
CCOC(=O)c1cc2c(CN3CCCC3)c(O)c(OC)cc2nc1C[S+]([O-])c1ccccn1 (configuration not stated) |  |  | 9.4 |  |  |  |  | 
CCOC(=O)c1cc2c(CN3CCCC3)c(O)c(OC)cc2nc1C[S+]([O-])c1ccc(F)cc1 (configuration not stated) | 15.5 | 6.6 | 166 | 4.97 | 4.60 | 4.68 | 7.9 | 
CCOC(=O)c1cc2c(CN3CCCCC3)c(O)c(OC)cc2nc1CSc1ccccc1 | 1.3 |  | 60.7 | 4.34 |  |  |  | inactive
CCOC(=O)c1cc2c(CN(C)C)c(O)c(OC)cc2nc1CSc1ccccc1OC |  |  | 58.5 |  |  | 4.69 | 2.9 | 
CCOC(=O)c1cc2c(CN3CCCC3)c(O)c(OC)cc2nc1CSc1ccccn1 |  |  | 17.5 |  |  |  |  | 
Nc1ccn([C@@H]2CS[C@H](CO)O2)c(=O)n1 [LAMIVUDINE] | 7.1 |  | 2210 | 3.51 |  |  |  | 
CCOC(=O)c1cc2c(Cn3ccnc3)c(O)c(OC)cc2nc1C[S+]([O-])c1ccc(F)cc1 (configuration not stated) | 34.1 | 6.1 | 160 | 5.33 | 4.58 | 4.01 | 1.6 | 
CCOC(=O)c1cc2c(CN3CCCC3)c(O)c(OC)cc2nc1C[S+]([O-])c1ccc(F)c(F)c1 (configuration not stated) | 3.1 |  | 16.5 | 5.28 |  |  |  | 
CCOC(=O)c1cc2c(Cn3ccnc3)c(O)c(OC)cc2nc1CSc1cccc(OC)c1 |  |  | 186 |  |  | 4.19 | 2.9 | 
CCOC(=O)c1cc2c(Cn3ccnc3C)c(O)c(OC)cc2nc1CSc1ccc(F)cc1 | 2.6 |  | 78.5 | 4.51 |  | 4.79 | 4.8 | 
CCOC(=O)c1cc2c(Cn3ccnc3)c(O)c(OC)cc2nc1CSc1ccc(OC)c(OC)c1 |  |  | 189 |  |  |  |  | 
CCOC(=O)c1cc2c(Cn3ccnc3)c(O)c(OC)cc2nc1C[S+]([O-])c1cccc(OC)c1 (configuration not stated) |  | 5.9 | 194 |  | 4.48 |  |  | 
CCOC(=O)c1cc2c(Cn3ccnc3)c(O)c(OC)cc2nc1CSc1ccc(F)c(F)c1 | 14.1 |  | 133 | 5.03 |  | 4.79 | 8.1 | 
